{"data": "Published values collected from several papers", "M-phase phosphoprotein 8 chromodomain": "M-phase phosphoprotein 8, chromodomain (Homo sapiens, UniProt Q99549)", "AChE": "AChE (Phlebotomus papatasi, UniProt M1F887)", "HTR1A": "5-hydroxytryptamine receptor 1A (HTR1A, Homo sapiens, UniProt P08908)", "IKBKB": "Inhibitor of nuclear factor kappa-B kinase subunit beta (IKBKB, Homo sapiens, UniProt O14920)", "note": "Each line is one published result; the experiments were not run side by side."}
{"SMILES": "CCN(CCCC[C@H](NC(=O)[C@H](CC(C)C)NC(=O)[C@H](C)NC(=O)[C@H](Cc1ccccc1)NC(=O)c1cccnc1)C(=O)N[C@@H](CO)C(N)=O)C(C)C", "target": "M-phase phosphoprotein 8 chromodomain", "observed": "cell-free assay", "technique": "TR-FRET", "IC50 [nM]": 2200}
{"SMILES": "CNC(=O)Oc1cccc2c1OC(C)(C)O2", "target": "AChE", "observed": "enzyme activity", "action": "inhibitor", "IC50 [nM]": 15}
{"SMILES": "CCN(CCCC[C@H](NC(=O)[C@H](CC(C)C)NC(=O)[C@H](C)NC(=O)[C@H](Cc1ccccc1)NC(=O)c1ccc(NC)cc1)C(=O)N[C@@H](CO)C(N)=O)C(C)C", "target": "M-phase phosphoprotein 8 chromodomain", "observed": "cell-free assay", "technique": "TR-FRET", "IC50 [nM]": 4400}
{"SMILES": "O=C(CCCc1ccc(N(CCCl)CCCl)cc1)NCCC1CCN(CCOc2ccc(Oc3c(-c4ccc(O)cc4)sc4cc(O)ccc34)cc2)CC1", "target": "Estrogen receptor (ESR1, Homo sapiens, UniProt P03372)", "observed": "ligand displacement", "technique": "radioligand", "IC50 [nM]": 37}
{"SMILES": "C=C(C)[C@@H]1CCC(C)=C[C@H]1c1c(O)cc(CCCCC)cc1O", "target": "G-protein coupled receptor 52 (GPR52, Homo sapiens, UniProt Q9Y2T5)", "observed": "cAMP", "action": "antagonist", "IC50 [nM]": 2450}
{"SMILES": "CCCCCNC(=N)N/N=C/c1c[nH]c2ccc(OC)cc12", "target": "HTR1A", "observed": "calcium signal", "action": "antagonist", "IC50 [nM]": 870}
{"SMILES": "CNC(=O)Oc1cccc2ccccc12", "target": "AChE", "observed": "enzyme activity", "action": "inhibitor", "IC50 [nM]": 167}
{"SMILES": "CCN(CCCC[C@H](NC(=O)[C@H](Cc1ccccc1)NC(=O)[C@H](C)NC(=O)[C@H](Cc1ccccc1)NC(=O)c1cccnc1)C(=O)N[C@@H](CO)C(N)=O)C(C)C", "target": "M-phase phosphoprotein 8 chromodomain", "observed": "cell-free assay", "technique": "TR-FRET", "IC50 [nM]": 550}
{"SMILES": "CC(CCc1ccccc1)NC(C)C(O)c1ccc(O)cc1 (centres unmarked)", "target": "HTR1A", "observed": "ligand displacement", "technique": "radioligand", "IC50 [nM]": 3380}
{"SMILES": "COCCOCOc1cc(OCc2ccc(Br)cc2)c(C(=O)/C=C/c2ccc(C(=O)O)cc2)cc1C12CC3CC(CC(C3)C1)C2", "target": "IKBKB", "observed": "enzyme activity", "action": "inhibitor", "technique": "TR-FRET", "IC50 [nM]": 2730}
{"SMILES": "CCN(CCCC[C@H](NC(=O)[C@H](CC(C)C)NC(=O)[C@H](C)NC(=O)[C@H](Cc1ccccc1)NC(=O)c1ccc(N)c(Br)c1)C(=O)N[C@@H](CO)C(N)=O)C(C)C", "target": "M-phase phosphoprotein 8 chromodomain", "observed": "cell-free assay", "technique": "TR-FRET", "IC50 [nM]": 400}
{"SMILES": "COCCOCOc1cc(OCc2cc(F)cc(F)c2)c(C(=O)/C=C/c2ccc(C(=O)O)cc2)cc1C12CC3CC(CC(C3)C1)C2", "target": "IKBKB", "observed": "enzyme activity", "action": "inhibitor", "technique": "TR-FRET", "IC50 [nM]": 1830}
{"SMILES": "CCOP(=O)(OCC)Oc1ccc2c(C)c(Cl)c(=O)oc2c1", "target": "AChE", "observed": "enzyme activity", "action": "inhibitor", "IC50 [nM]": 430}
{"SMILES": "COc1ncccc1-c1cnn2ccc(N3CCN(C(=O)OC(C)C)CC3)nc12", "target": "Alpha-2C adrenergic receptor (ADRA2C, Homo sapiens, UniProt P18825)", "observed": "cell-free assay", "IC50 [nM]": "> 30000"}
{"SMILES": "O=c1c2ccccc2[se]n1-c1ccccc1", "target": "Leucine-rich repeat serine/threonine-protein kinase 2 (LRRK2, Homo sapiens, UniProt Q5S007)", "observed": "enzyme activity", "action": "inhibitor", "technique": "radiometric", "IC50 [nM]": 2000}
{"SMILES": "CCN(CCCC[C@H](NC(=O)[C@H](CC(C)C)NC(=O)[C@H](C)NC(=O)[C@H](Cc1ccccc1)NC(=O)c1ccc(N)cc1)C(=O)N[C@@H](CO)C(N)=O)C(C)C", "target": "M-phase phosphoprotein 8 chromodomain", "observed": "cell-free assay", "technique": "TR-FRET", "IC50 [nM]": 1800}
{"SMILES": "CNC(=O)Oc1cccc2c1OC(C)(C)C2", "target": "AChE", "observed": "enzyme activity", "action": "inhibitor", "IC50 [nM]": 8}
